Source: ChEMBL document CHEMBL5543129, “Peptide Inhibitor Targeting the Extraterminal Domain in BRD4 Potently Suppresses Breast Cancer Both In Vitro and In Vivo” (J Med Chem, 2024)
Activity calls are given as the source filed them. No cut-off for these calls is given here. Square brackets hold non-standard residues; d marks the D form. Peptide text beside a SMILES is read from it. Hyp = O=C(O)[C@@H]1C[C@@H](O)CN1; Ahx = NCCCCCC(=O)O

Key:
[1] = Downregulation of JMJD6 protein expression in human MDA-MB-231 cells assessed as fold change in remaining JMJD6 level at 10 uM incubated for 24 hrs by immunoblotting analysis (reference value: 1); assay type: functional
In short: (§1)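 Cells treated with peptide (10 μM) for 24 h. Lysates in Tris/NaCl/EDTA/1% Triton X-100, run on 10% SDS-PAGE and immunoblotted with ECL detection. β-actin as loading control. Three repeats, quantified against untreated cells.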

[2] = Downregulation of N-myc protein expression in BALB/c mouse tumor xenografted with human MDA-MB-231 cells assessed as fold change in remaining N-myc level at 25 mg/kg, ip administered every 2 days by immunoblotting analysis; assay type: functional
In short: (§2)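 Tumours taken from xenograft mice dosed with peptide at 25 mg/kg ip every 2 days. […] Three repeats.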

T47D = test: Inhibition of cell migration in human T47D cells at 10 uM incubated for 24 hrs in presence of fulvestrant by inverted microscopic analysis; assay type: functional, cell-based
In short: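 Cells are seeded at 5 × 10^5/well and scratched at 80–90% confluence. They are kept in serum-free medium with peptide (10 μM); partner agents are JQ1 5 μM, iJMJD6 10 μM, or ICI 2.5 μM. Wound area is imaged by inverted microscope at 0 and 12 or 24 h. Wound closure % = (A0−A1)/A0 × 100. Three biological repeats.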

[3] = Toxicity in BALB/c mouse xenografted with human MCF7 cells assessed as change in kidney at 12.5 mg/kg, ip administered every 2 days in presence of 12.5 mg/kg JMJD6 inhibitor; assay type: organism-based; settings: in vivo, 48 h
In short: (§3)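 Female BALB/c nude mice carried MCF7 xenografts (5 × 10^6 cells sc, E2 10–2 M brushed every 2 days) and were randomized at about 50 mm3. Peptide was given at 12.5 mg/kg ip every 2 days, and iJMJD6 (DMSO/PBS 1:20) at 12.5 mg/kg ip every other day, alone or combined. Body and organ weights were recorded.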

MDA-MB-231 = test: Antiproliferative activity against human MDA-MB-231 cells at 10 uM incubated for 1 week in presence of 5 uM JQ1 by CellTiter 96 Aqueous One Solution based assay; assay type: functional, cell-based; settings: time 1.0 weeks
In short: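 Cells seeded at 2 × 10^3/well and treated with peptide (10 μM) alone or combined with JQ1 (5 μM), iJMJD6 (10 μM) or ICI (2.5 μM), as the line states. Viability read by MTS reagent, 1 h at 37 °C, A490. Three biological repeats.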

[4] = Downregulation of CCND1 protein expression in BALB/c mouse tumor xenografted with human MCF7 cells assessed as fold change in remaining CCND1 level at 25 mg/kg, ip administered every 2 days by immunoblotting analysis; assay type: functional; in short: as §2
[5] = Downregulation of BRD4 protein expression in human MDA-MB-231 cells assessed as fold change in remaining BRD4 level at 10 uM incubated for 24 hrs by immunoblotting analysis (reference value: 1); assay type: functional; in short: as §1
[6] = Toxicity in BALB/c mouse xenografted with human MCF7 cells assessed as change in spleen at 12.5 mg/kg, ip administered every 2 days in presence of 12.5 mg/kg JMJD6 inhibitor; assay type: organism-based; settings: in vivo, 48 h; in short: as §3
[7] = Toxicity in BALB/c mouse xenografted with human MCF7 cells assessed as change in body weight at 12.5 mg/kg, ip administered every 2 days in presence of 12.5 mg/kg JMJD6 inhibitor; assay type: organism-based; settings: in vivo, 48 h; in short: as §3
[8] = Toxicity in BALB/c mouse xenografted with human MDA-MB-231 cells assessed as change in kidney weight at 12.5 mg/kg, ip administered every 2 days in presence of 50 mg/kg JQ1; assay type: organism-based; settings: in vivo, 48 h
In short: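 Female BALB/c nude mice (4–6 weeks) carried sc MDA-MB-231 xenografts (5 × 10^6 cells) and were randomized at about 50 mm3. Peptide (12.5 mg/kg ip in saline) and JQ1 (50 mg/kg ip, DMSO/10% HPBCD 1:10) were given every 2 days, alone or combined. Body weight was recorded, and heart, liver, spleen, lung and kidney morphology and weight were assessed.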

MCF7 [9] = test: Antitumor activity against human MCF7 cells xenografted in BALB/c nude mouse assessed as reduction in tumor growth at 25 mg/kg, ip administered every 2 days; assay type: functional, organism-based
In short: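 Female BALB/c nude mice, 4–6 wk, given 5 × 10^6 cells in PBS subcutaneously; MCF7 mice also had E2 (10^-2 M) brushed on the neck every 2 days. Randomised at ~50 mm3. Peptide in 0.9% saline, 25 mg/kg ip every 2 days. Caliper volume (1/2 × L × W²) every 2 days.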

[10] = Toxicity in BALB/c mouse xenografted with human […] assessed as body weight loss at 25 mg/kg, ip administered every 2 days; assay type: organism-based; settings: in vivo, 48 h
In short: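 Female BALB/c nude mice (4–6 weeks) received 5 × 10^6 MCF7 cells sc in PBS, with estrogen (E2, 10–2 M) brushed on the neck every 2 days. Mice were randomized at about 50 mm3 tumor volume. Peptide in normal saline was given ip at 25 mg/kg every 2 days. Body weight was monitored.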

[11] = Toxicity in BALB/c mouse xenografted with human MCF7 cells assessed as change in liver at 12.5 mg/kg, ip administered every 2 days in presence of 12.5 mg/kg JMJD6 inhibitor; assay type: organism-based; settings: in vivo, 48 h; in short: as §3
[12] = Downregulation of JMJD6 protein expression in human MCF7 cells assessed as fold change in remaining JMJD6 level at 10 uM incubated for 24 hrs by immunoblotting analysis (reference value: 1); assay type: functional; in short: as §1
Mus musculus = test: Downregulation of CCND1 mRNA expression in BALB/c mouse tumor xenografted with human MDA-MB-231 cells at 25 mg/kg, ip administered every 2 days by RT-qPCR analysis; assay type: functional, organism-based
[13] = Toxicity in BALB/c mouse xenografted with human MCF7 cells assessed as change in liver morphology at 12.5 mg/kg, ip administered every 2 days in presence of 50 mg/kg JQ1; assay type: organism-based; settings: in vivo, 48 h
MCF7 [14] = test: Inhibition of colony formation in human MCF7 cells at 10 uM incubated for 2 weeks in presence of 5 uM JQ1 by crystal violet staining based assay; assay type: functional, cell-based
In short: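 Cells are seeded at 1 × 10^3/well and treated with peptide (10 μM) for 2 weeks, alone or with JQ1 5 μM, iJMJD6 10 μM, ICI 2.5 μM, or tamoxifen 3 μM (tamoxifen-resistant lines). Colonies are stained with crystal violet, dissolved in 10% acetic acid, and read at 590 nm. Three biological repeats.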

MCF7 [15] = test: Antitumor activity against human MCF7 cells xenografted in BALB/c nude mouse assessed as reduction in tumor weight at 12.5 mg/kg, ip administered every 2 days in presence of 12.5 mg/kg JMJD6 inhibitor; assay type: functional, organism-based
In short: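 Female BALB/c nude mice given 5 × 10^6 cells sc (MCF7 mice with E2 10^-2 M every 2 days), randomised at ~50 mm3. Peptide 12.5 mg/kg ip (saline) every 2 days, plus JQ1 50 mg/kg ip (DMSO/10% HPBCD 1:10) every 2 days or iJMJD6 12.5 mg/kg ip (DMSO/PBS 1:20). Caliper volume every 2 days; tumours weighed at the end.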

**Q.** Which results are given for `CC[C@H](C)[C@H](NC(=O)[C@H](Cc1ccc(O)cc1)NC(=O)[C@@H]1C[C@@H](O)CN1C(=O)[C@H](C)NC(=O)[C@@H](NC(=O)CCCCCNC(=O)[C@H](CCC(=O)O)NC(=O)CNC(=O)[C@H](CS)NC(=O)[C@H](CCCCN)NC(=O)[C@H](Cc1ccccc1)NC(=O)[C@H](CCCCN)NC(=O)[C@H](CCC(N)=O)NC(=O)[C@H](CC(N)=O)NC(=O)[C@H](CCCNC(=N)N)NC(=O)[C@H](CCCNC(=N)N)NC(=O)[C@H](CCCNC(=N)N)NC(=O)[C@H](CCCNC(=N)N)NC(=O)[C@H](CCC(N)=O)NC(=O)[C@H](CCCNC(=N)N)NC(=O)[C@H](CCCNC(=N)N)NC(=O)[C@H](CCCCN)NC(=O)[C@H](CCCCN)NC(=O)[C@H](CCCNC(=N)N)NC(=O)CNC(=O)[C@@H](N)Cc1ccc(O)cc1)[C@@H](C)CC)C(=O)O` (H-YGRKKRRQRRRRNQKFKCGE[Ahx]IA[Hyp]YI-OH)?
**A.** fold change (FC) [1]: 0.38; fold change (FC) [2]: 0.13; inhibition (T47D): Active; Activity [3]: Non-Toxic; Activity (MDA-MB-231): Active; fold change (FC) [4]: 0.09; fold change (FC) [5]: 0.55; Activity [6]: Non-Toxic; Activity [7]: Non-Toxic; Activity [8]: Non-Toxic; Activity (MCF7 [9]): Active; Activity [10]: Non-Toxic; Activity [11]: Non-Toxic; fold change (FC) [12]: 0.5; Activity (Mus musculus): Active; Activity [13]: Non-Toxic; inhibition (MCF7 [14]): Active; Activity (MCF7 [15]): Active

**Q.** Which “fold change (FC)” value [1] does the source give for H-YGRKKRRQRRRRNQKFKCGE-OH here?
**A.** 1.04

**Q.** And the “fold change (FC)” value [2]?
**A.** 0.38

**Q.** What about the inhibition (T47D) of the same compound?
**A.** Active

**Q.** And the Activity [3]?
**A.** Non-Toxic

**Q.** And the Activity (MDA-MB-231)?
**A.** Active

**Q.** And the “fold change (FC)” value [4]?
**A.** 0.11

**Q.** And the “fold change (FC)” value [5]?
**A.** 1.06

**Q.** And the Activity [6]?
**A.** Non-Toxic

**Q.** And the Activity [7]?
**A.** Non-Toxic

**Q.** And the Activity [8]?
**A.** Non-Toxic

**Q.** What about the Activity (MCF7 [9]) of the same compound?
**A.** Active

**Q.** What about the Activity [10] of the same compound?
**A.** Non-Toxic

**Q.** What about the Activity [11] of the same compound?
**A.** Non-Toxic

**Q.** And the “fold change (FC)” value [12]?
**A.** 0.91

**Q.** What about the Activity (Mus musculus) of the same compound?
**A.** Active

**Q.** And the Activity [13]?
**A.** Non-Toxic

**Q.** And the inhibition (MCF7 [14])?
**A.** Active

**Q.** And the Activity (MCF7 [15])?
**A.** Active
